Laboratory results published in ChEMBL document CHEMBL1128703, “Chromophore-modified antitumor anthracenediones: synthesis, DNA binding, and cytotoxic activity of 1,4-bis[(aminoalkyl)amino]benzo[g]-phthalazine-5,10-diones” (J Med Chem, 1995).

What was measured:
A-375 = test: Inhibitory activity against human tumor cell line […] melanoma.; format: functional, cell-based
Outline: (§1)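 Fibrosarcoma HT-1080, colon HT-29, breast MCF-7 and melanoma A-375 adapted to complete RPMI 1640; seeded 2.5 × 10^4 cells/mL, preincubated 24 h, exposed to drug 144 h. MTT assay, formazan dissolved in DMSO, absorbance per well read; IC50 (M) taken as concentration giving 50% growth inhibition.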

HT-29 [1] = test: Inhibitory activity against human tumor cell line HT-29.; format: functional, cell-based; outline: as §1
MCF7 = test: Inhibitory activity against human tumor cell line MCF-7 breast adenocarcinoma.; format: functional, cell-based; outline: as §1
LoVo [2] = test: (§2) Inhibitory activity against human colon adenocarcinoma cell line LoVo/Dx.; format: functional, cell-based
Outline: (§3)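 LoVo and doxorubicin-resistant LoVo/Dx grown in Ham's F12 with 10% FCS, glutamine, BME vitamins, HEPES, pen/strep; 37 °C, CO2, mycoplasma-checked by DAPI. Seeded 2.5 × 10^4 cells/mL, preincubated 24 h, then drug exposure 144 h. MTT read-out at 570 nm; IC50 (μg/mL) as concentration inhibiting growth by 50%, at least three runs averaged.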

LoVo [3] = test: Inhibitory activity against human colon adenocarcinoma cell line LoVo.; format: functional, cell-based; outline: as §3
[4] = (§4) Resistance index as the ratio of IC50 value against LoVo/Dx to that of LoVo cell lines.; format: functional
Outline: (§5)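 LoVo and LoVo/Dx, each seeded 2.5 × 10^4 cells/mL, preincubated 24 h, exposed to drug 144 h; MTT formazan read at 570 nm. Resistance index = IC50 in LoVo/Dx divided by IC50 in LoVo.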

HT-1080 [5] = test: Inhibitory activity against human tumor cell line HT1080.; format: functional, cell-based; outline: as §1
Nucleic Acid [6] = test: Ki value was measured for the binding of compound to DNA in ETN.; format: nucleic-acid assay, Bos taurus
Outline: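 UV-vis titration: DNA added to ligand at fixed concentration in 10 mM Tris, 2 mM EDTA, NaCl to ionic strength 0.15 M, pH 7.0, 25 °C. Bound/free ligand from absorbance at wavelength of largest change (isosbestic points present); intrinsic constant and site size fitted by least squares to the neighbour-exclusion equation.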

Nucleic Acid [7] = test: dichroism data for visible band in the compound to DNA in ETN.; format: nucleic-acid assay; details: Bos taurus
Outline: (§6)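 Dichroism in Tris-EDTA-NaCl buffer, ionic strength 0.1, pH 7.0, 25 °C. CD given as Δε from ellipticity, path length and molar concentration. Linear dichroism with DNA oriented in rotating quartz cell at 600-800 rpm, four accumulations; ligand orientation angle derived from ligand/DNA reduced LD ratio, taking bases at 90°.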

LoVo [8] = test: as §4; format: functional, Homo sapiens; outline: as §5
Nucleic Acid [9] = test: dichroism data for visible band in the compound to calf thymus DNA in ETN.; format: nucleic-acid assay; details: Bos taurus; outline: as §6
HT-29 [10] = test: Inhibitory activity against human tumor cell line HT-29; format: functional, cell-based; outline: as §1
HT-1080 [11] = test: Inhibitory activity against human tumor cell line HT1080; format: functional, cell-based; outline: as §1
HT-29 [12] = test: as §2; format: functional, cell-based; details: in the assay text read “HT-29” for “LoVo/Dx”
HT-1080 [13] = test: inhibit the cellular growth by 50% was determined against human tumor cell line HT1080.; format: functional, cell-based; outline: as §1

IC50 (LoVo [2]) [nM] | IC50 (LoVo [3]) [nM] | Structure (SMILES) | RI [4] | further results
440 | 73 | CN(C)CCNc1nnc(NCCN(C)C)c2c1C(=O)c1ccccc1C2=O.Cl | 6 | IC50 (A-375): 33 nM; IC50 (HT-29 [1]): 9.4 nM; IC50 (MCF7): 0.95 nM; IC50 (HT-1080 [5]): 46 nM
1200 | 260 | O=C1c2ccccc2C(=O)c2c(NCCN3CCCCC3)nnc(NCCN3CCCCC3)c21 | 4.6 | 
1300 | 1400 | O=C1c2ccccc2C(=O)c2c(NCc3ccccc3)nnc(NCc3ccccc3)c21 | 0.9 | 
> 260000 | > 8100 | OCCNCCNc1nnc(NCCNCCO)c2cc3ccccc3cc12 |  | 
6000 | 43 | COc1cccc2c1C(=O)c1c(O)c3c(c(O)c1C2=O)C[C@@](O)(C(=O)CO)C[C@@H]3O[C@H]1C[C@H](N)[C@H](O)[C@H](C)O1 [DOXORUBICIN] | 139.5 | 
 |  | Cl.Nc1nnc(NCCNCCO)c2c1C(=O)c1ccccc1C2=O |  | IC50 (A-375): 0.47 nM; Ki (Nucleic Acid [6]): 45000 M⁻¹; LD (Nucleic Acid [9]): -0.13; IC50 (HT-29 [10]): 5.2 nM; IC50 (HT-1080 [11]): 8.3 nM; IC50 (MCF7): 47 nM
39000 | 2700 | Cl.O=C1c2ccccc2C(=O)c2c(NCCNCCO)nnc(NCCNCCO)c21 |  | Ki (Nucleic Acid [6]): 47000 M⁻¹; LD (Nucleic Acid [7]): -0.13; IC50 (HT-29 [1]): 410 nM; IC50 (MCF7): 720 nM; RI (LoVo [8]): 14.4; IC50 (HT-1080 [5]): 1300 nM
1000 | 49 | CN(C)CCCNc1nnc(NCCCN(C)C)c2c1C(=O)c1ccccc1C2=O | 20.4 | 
36000 | > 9600 | OCCCNc1nnc(NCCCO)c2cc3ccccc3cc12 | >3.7 | 
 |  | CN(C)CCNc1nnc(N)c2c1C(=O)c1ccccc1C2=O |  | IC50 (HT-29 [12]): 6.5 nM; IC50 (HT-1080 [13]): 34 nM
1700 | 180 | CCN(CC)CCNc1nnc(NCCN(CC)CC)c2c1C(=O)c1ccccc1C2=O | 9.4 | 
< 2000 | 76 | Cl.O=C1c2ccccc2C(=O)c2c(NCCCO)nnc(NCCCO)c21 | <26 | 

Structure (SMILES) | IC50 (LoVo [2]) [nM] | IC50 (LoVo [3]) [nM] | RI [4] | further results
O=C1c2ccccc2C(=O)c2c(NCCNCCO)ccc(NCCNCCO)c21 [AMETANTRONE] | 92000 | 580 |  | Ki (Nucleic Acid [6]): 340000 M⁻¹; LD (Nucleic Acid [7]): -0.13; RI (LoVo [8]): 158.6
O=C1c2c(O)ccc(O)c2C(=O)c2c(NCCNCCO)ccc(NCCNCCO)c21 [MITOXANTRONE] | 530 | 9.7 | 54.6 | IC50 (A-375): 26 nM; IC50 (HT-29 [1]): 17 nM; IC50 (MCF7): 20 nM; IC50 (HT-1080 [5]): 66 nM
